Assay results as given in ChEMBL document CHEMBL1126849, “Synthesis of A-ring fluorinated derivatives of (17 alpha,20E/Z)-[125I]iodovinylestradiols: effect on receptor binding and receptor-mediated target tissue uptake” (J Med Chem, 1993).

What was measured:
Conditions in all cases: in vivo
[1] = system: Rattus norvegicus; assay: Biodistribution in uterus of Immature Female rat after 12 hour administration of 3 micro Ci (111 kBq) in the absence of 60 microg estradiol; format: ADME, organism-based
Procedure, shortened: (§1)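 Immature female Long Evans rats (21–24 days, 45–70 g), 3–5 per group, unanesthetized in retention cages, given 3 μCi (111 kBq) 125I-labeled steroid by lateral tail vein. Vehicle: ethanol diluted with saline containing 1% Tween-80, final ethanol 9%. +E2 group co-injected 60 μg unlabeled estradiol (1 h only). Killed under ether; tissues KCl-washed, weighed, gamma-counted. Output: %ID/g (mean, SE) and uterus to blood or nontarget (muscle, spleen, lungs) ratios.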

[2] = system: Rattus norvegicus; assay: Biodistribution in thyroid of Immature Female rat after 5 hour administration of 3 micro Ci (111 kBq) in the absence of 60 microg estradiol; format: ADME, organism-based, Thyroid gland
Procedure, shortened: (§2)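 Immature female Long Evans rats (21–24 days, 45–70 g), three to five per group, given 125I-labeled steroid (3 μCi, 111 kBq) by lateral tail vein without anesthesia. Vehicle: ethanol diluted in saline with 1% Tween-80, final ethanol 9%, 0.22 μm filtered. +E2 groups received 60 μg unlabeled estradiol co-injected. Killed under ether at set times; tissues KCl-washed, blotted, weighed, gamma counted; %ID/g, mean with SE.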

[3] = system: Rattus norvegicus; assay: Biodistribution in muscle of Immature Female rat after 1 hr administration of 3 micro Ci (111 kBq) in the absence of 60 microg estradiol; format: ADME, organism-based, Muscle tissue; procedure, shortened: as §2
[4] = system: Rattus norvegicus; assay: Biodistribution in liver of Immature Female rat after 3 hour administration of 3 micro Ci (111 kBq) in the absence of 60 microg estradiol; format: ADME, organism-based
Procedure, shortened: (§3)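 Immature female Long Evans rats (21–24 days, 45–70 g), unanesthetized in retention cages, given 3 µCi (111 kBq) 125I-labeled steroid i.v. via lateral tail vein. Vehicle was ethanol diluted in saline containing 1% Tween-80, giving 9% ethanol final. The blocking group received 60 µg unlabeled estradiol co-injected. Rats were killed under ether by axillary bleeding, and tissues were KCl-washed and gamma-counted. Data are %ID/g, mean ± SE, n=3–5.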

[5] = system: Rattus norvegicus; assay: Biodistribution in lungs of Immature Female rat after 1 hr administration of 3 micro Ci (111 kBq) in the presence of (+E2); format: ADME, organism-based, Lung; procedure, shortened: as §3
[6] = system: Rattus norvegicus; assay: Biodistribution in spleen of Immature Female rat after 3 hour administration of 3 micro Ci (111 kBq) in the absence of 60 microg estradiol; format: ADME, organism-based; procedure, shortened: as §2
[7] = system: Rattus norvegicus; assay: Biodistribution in kidney of Immature Female rat after 5 hour administration of 3 micro Ci (111 kBq) in the absence of 60 microg estradiol; format: ADME, organism-based; procedure, shortened: as §3
[8] = system: Rattus norvegicus; assay: Biodistribution in spleen of Immature Female rat after 1 hr administration of 3 micro Ci (111 kBq) in the presence of (+E2); format: ADME, organism-based; procedure, shortened: as §2
[9] = system: Rattus norvegicus; assay: Biodistribution in fat of Immature Female rat after 1 hr administration of 3 micro Ci (111 kBq) in the presence of (+E2); format: ADME, organism-based, Adipose tissue; procedure, shortened: as §3
[10] = system: Rattus norvegicus; assay: Biodistribution in uterus / blood of Immature Female rat after 1 hr administration of 3 micro Ci (111 kBq) in the absence of 60 microg estradiol; format: ADME, organism-based
Procedure, shortened: (§4)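 Same in vivo procedure: immature female Long Evans rats (21–24 days), three to five per group, 3 μCi (111 kBq) tracer i.v. via tail vein in 9% ethanol/saline/1% Tween-80, ± 60 μg estradiol co-injected at 1 h. Uterus %ID/g (gamma counting) divided by blood, or by nontarget organ (muscle, spleen, lungs), %ID/g to give ratios.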

[11] = system: Rattus norvegicus; assay: Biodistribution in spleen of Immature Female rat after 1 hr administration of 3 micro Ci (111 kBq) in the absence of 60 microg estradiol; format: ADME, organism-based; procedure, shortened: as §2
[12] = system: Rattus norvegicus; assay: Biodistribution in blood of Immature Female rat after 1 hr administration of 3 micro Ci (111 kBq) in the presence of (+E2); format: ADME, organism-based; procedure, shortened: as §3
[13] = system: Rattus norvegicus; assay: Biodistribution in kidney of Immature Female rat after 3 hour administration of 3 micro Ci (111 kBq) in the absence of 60 microg estradiol; format: ADME, organism-based; procedure, shortened: as §3
[14] = system: Rattus norvegicus; assay: Biodistribution in uterus / spleen, muscle, lungs of Immature Female rat after 1 hr administration of 3 micro Ci (111 kBq) in the absence of 60 microg estradiol; format: ADME, organism-based; procedure, shortened: as §4
[15] = system: Rattus norvegicus; assay: Biodistribution in uterus of Immature Female rat after 1 hr administration of 3 micro Ci (111 kBq) in the absence of 60 microg estradiol; format: ADME, organism-based; procedure, shortened: as §1
[16] = system: Rattus norvegicus; assay: Biodistribution in lungs of Immature Female rat after 1 hr administration of 3 micro Ci (111 kBq) in the absence of 60 microg estradiol; format: ADME, organism-based, Lung; procedure, shortened: as §3
[17] = system: Rattus norvegicus; assay: Biodistribution in liver of Immature Female rat after 1 hr administration of 3 micro Ci (111 kBq) in the presence of (+E2); format: ADME, organism-based; procedure, shortened: as §3
[18] = system: Rattus norvegicus; assay: Biodistribution in muscle of Immature Female rat after 1 hr administration of 3 micro Ci (111 kBq) in the presence of (+E2); format: ADME, organism-based, Muscle tissue; procedure, shortened: as §2
[19] = system: Rattus norvegicus; assay: Biodistribution in uterus / spleen, muscle, lungs of Immature Female rat after 12 hour administration of 3 micro Ci (111 kBq) in the absence of 60 microg estradiol; format: ADME, organism-based; procedure, shortened: as §4
[20] = system: Rattus norvegicus; assay: Biodistribution in uterus / blood of Immature Female rat after 1 hr administration of 3 micro Ci (111 kBq) in the presence of (+E2); format: ADME, organism-based; procedure, shortened: as §4
[21] = system: Rattus norvegicus; assay: Biodistribution in fat of Immature Female rat after 12 hour administration of 3 micro Ci (111 kBq) in the absence of 60 microg estradiol; format: ADME, organism-based, Adipose tissue; procedure, shortened: as §3
[22] = system: Rattus norvegicus; assay: Biodistribution in blood of Immature Female rat after 1 hr administration of 3 micro Ci (111 kBq) in the absence of 60 microg estradiol; format: ADME, organism-based; procedure, shortened: as §3
[23] = system: Rattus norvegicus; assay: Biodistribution in thyroid of Immature Female rat after 1 hr administration of 3 micro Ci (111 kBq) in the presence of (+E2); format: ADME, organism-based, Thyroid gland; procedure, shortened: as §2
[24] = system: Rattus norvegicus; assay: Biodistribution in uterus of Immature Female rat after 1 hr administration of 3 micro Ci (111 kBq) in the presence of (+E2); format: ADME, organism-based; procedure, shortened: as §1
[25] = system: Rattus norvegicus; assay: Biodistribution in muscle of Immature Female rat after 5 hour administration of 3 micro Ci (111 kBq) in the absence of 60 microg estradiol; format: ADME, organism-based, Muscle tissue; procedure, shortened: as §2
[26] = system: Rattus norvegicus; assay: Biodistribution in uterus / blood of Immature Female rat after 5 hour administration of 3 micro Ci (111 kBq) in the absence of 60 microg estradiol; format: ADME, organism-based; procedure, shortened: as §4
[27] = system: Rattus norvegicus; assay: Biodistribution in fat of Immature Female rat after 5 hour administration of 3 micro Ci (111 kBq) in the absence of 60 microg estradiol; format: ADME, organism-based, Adipose tissue; procedure, shortened: as §3
[28] = system: Rattus norvegicus; assay: Biodistribution in spleen of Immature Female rat after 12 hour administration of 3 micro Ci (111 kBq) in the absence of 60 microg estradiol; format: ADME, organism-based; procedure, shortened: as §2
[29] = system: Rattus norvegicus; assay: Biodistribution in lungs of Immature Female rat after 5 hour administration of 3 micro Ci (111 kBq) in the absence of 60 microg estradiol; format: ADME, organism-based, Lung; procedure, shortened: as §3
[30] = system: Rattus norvegicus; assay: Biodistribution in blood of Immature Female rat after 5 hour administration of 3 micro Ci (111 kBq) in the absence of 60 microg estradiol; format: ADME, organism-based; procedure, shortened: as §3
[31] = system: Rattus norvegicus; assay: Biodistribution in kidney of Immature Female rat after 1 hr administration of 3 micro Ci (111 kBq) in the presence of (+E2); format: ADME, organism-based; procedure, shortened: as §3
[32] = system: Rattus norvegicus; assay: Biodistribution in uterus / blood of Immature Female rat after 12 hour administration of 3 micro Ci (111 kBq) in the absence of 60 microg estradiol; format: ADME, organism-based; procedure, shortened: as §4

| Structure (SMILES) | ID/g [1] [%] | ID/g [2] [%] | ID/g [3] [%] | ID/g [4] [%] | ID/g [5] [%] | ID/g [6] [%] | ID/g [7] [%] | ID/g [8] [%] | ID/g [9] [%] | uterus/blood ratio [10] | ID/g [11] [%] | ID/g [12] [%] | ID/g [13] [%] | ID/g [14] [%] | ID/g [15] [%] | ID/g [16] [%] | ID/g [17] [%] | ID/g [18] [%] | ID/g [19] [%] | ID/g [20] [%] | other results |
| --- | --- | --- | --- | --- | --- | --- | --- | --- | --- | --- | --- | --- | --- | --- | --- | --- | --- | --- | --- | --- | --- |
| CO[C@H]1C[C@@]2(C)[C@@H](CC[C@@]2(O)/C=C\I)[C@@H]2CCc3cc(O)c(F)cc3[C@H]21 | 6.45 | 1210 | 0.58 | 1.51 | 1.52 | 0.39 | 0.71 | 5.3 | 4.78 | 15.7 | 0.59 | 0.87 | 1.02 | 13.04 | 8.36 | 0.76 | 10.39 | 2.3 | 33.82 | 1.12 | ID/g [21]: 0.13%; ID/g [22]: 0.54%; ID/g [23]: 170%; ID/g [24]: 0.94%; ID/g [25]: 0.29%; ID/g [26]: 27.8%; ID/g [27]: 0.66%; ID/g [28]: 0.22%; ID/g [29]: 0.35%; ID/g [30]: 0.34%; ID/g [31]: 2.83%; ID/g [32]: 50.35% |
| CO[C@H]1C[C@@]2(C)[C@@H](CC[C@@]2(O)/C=C/I)[C@@H]2CCc3c(ccc(O)c3F)[C@H]21 | 12.64 | 274 | 0.98 | 2.65 | 1.95 | 0.48 | 0.94 | 0.78 | 2.3 | 30.4 | 0.79 | 0.28 | 1.3 | 9.17 | 8.02 | 1.07 | 3.24 | 0.91 | 50.9 | 3.57 | ID/g [21]: 0.83%; ID/g [22]: 0.26%; ID/g [23]: 71%; ID/g [24]: 1.02%; ID/g [25]: 0.45%; ID/g [26]: 68.66%; ID/g [27]: 1.69%; ID/g [28]: 0.22%; ID/g [29]: 0.52%; ID/g [30]: 0.17%; ID/g [31]: 1.28%; ID/g [32]: 122.53% |
